Reference: ChEMBL document CHEMBL4330099, “Lead generation and optimization of novel GPR119 agonists with a spirocyclic cyclohexane structure” (Bioorg Med Chem Lett, 2019)
Converted amounts (≈) assume the structure as drawn.

Tests used:
[1] = biological target: T1, Glucose-dependent insulinotropic receptor (Homo sapiens, UniProt Q8TDV5); assay: Agonist activity at human GPR119 expressed in HEK293 cells assessed as intracellular cAMP accumulation after 30 mins by HTRF assay; format: functional, cell-based
T1 sequence (Q8TDV5 whole entry): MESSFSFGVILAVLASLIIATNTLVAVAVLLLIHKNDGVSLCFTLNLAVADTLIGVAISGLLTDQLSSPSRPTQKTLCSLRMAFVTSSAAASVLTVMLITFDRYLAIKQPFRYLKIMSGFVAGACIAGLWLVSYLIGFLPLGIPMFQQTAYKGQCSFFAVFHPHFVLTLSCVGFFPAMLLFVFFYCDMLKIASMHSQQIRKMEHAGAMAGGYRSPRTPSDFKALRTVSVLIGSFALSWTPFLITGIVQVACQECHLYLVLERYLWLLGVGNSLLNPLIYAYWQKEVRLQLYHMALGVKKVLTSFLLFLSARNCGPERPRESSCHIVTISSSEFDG
In short: (§1)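 Anti-cAMP cryptate in lysis buffer was then added for 3 h at room temperature in the dark, and cAMP was read by HTRF. EC50 is the concentration giving 50% of the maximal OEA response; intrinsic activity is expressed as % of OEA (100%).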

[2] = biological target: T2, Glucose-dependent insulinotropic receptor (Homo sapiens) (UniProt Q8TDV5); assay: Intrinsic activity at human GPR119 expressed in HEK293 cells assessed as intracellular cAMP accumulation after 30 mins by HTRF assay relative to oleoylethanolamide; format: functional, cell-based; in short: as §1
T2 sequence (whole entry): T1 sequence (Q8TDV5 whole entry)

[3] = Solubility of the compound in Japanese pharmacopoeia first fluid at pH 1.2; format: physicochemical
In short: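 Solubility was measured in Japanese Pharmacopoeia 1st fluid for dissolution testing, adjusted to pH 1.2.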

[4] = Solubility of the compound in FeSSIF; format: physicochemical
[5] = Metabolic stability in human liver microsomes assessed as parent compound remaining at 5 uM after 1 hr; format: ADME, Microsome; details: read-out: Stability
In short: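 Compound (5 μM) was incubated with human liver microsomes ([…]) for 1 h. Percent of compound remaining was reported.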

[6] = Metabolic stability in rat liver microsomes assessed as parent compound remaining at 5 uM after 1 hr; format: ADME, Microsome; details: read-out: Stability
In short: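 Compound (5 μM) was incubated with rat liver microsomes ([…]) for 1 h. Percent of compound remaining was reported.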

**Q.** Which results are given for `Cc1c(Nc2ccc(S(C)(=O)=O)cc2)ncnc1O[C@H]1CC[C@]2(CC1)COC(C)(C)C2`?
**A.** EC50 [1]: 139 nM; Intrinsic activity [2]: 92%; solubility [3]: 4.4 µM (≈ 1.96 µg/mL); solubility [4]: 8.6 µM (≈ 3.83 µg/mL)

**Q.** For `CCc1c(Nc2ccc(S(C)(=O)=O)cc2F)ncnc1O[C@H]1CC[C@]2(CC1)COC(C)(C)C2`, which EC50 [1] is on record?
**A.** 42 nM

**Q.** What about the Intrinsic activity [2] of the same compound?
**A.** 82%

**Q.** What about the solubility [3] of the same compound?
**A.** 4.6 µM (≈ 2.2 µg/mL)

**Q.** And the solubility [4]?
**A.** 67.5 µM (≈ 32.2 µg/mL)

**Q.** Which results are given for `CC1(C)C[C@]2(CC[C@H](c3nc(COc4ccc(-n5cnnn5)cc4)cs3)CC2)CO1`?
**A.** EC50 [1]: 85 nM; Intrinsic activity [2]: 79%

**Q.** Which EC50 [1] does the source give for `CC(C)c1c(Nc2ccc(S(C)(=O)=O)cc2F)ncnc1O[C@H]1CC[C@]2(CC1)COC(C)(C)C2` here?
**A.** 98 nM

**Q.** And the Intrinsic activity [2]?
**A.** 61%

**Q.** What about the solubility [3] of the same compound?
**A.** 0.7 µM (≈ 0.344 µg/mL)

**Q.** What about the solubility [4] of the same compound?
**A.** 4.3 µM (≈ 2.11 µg/mL)

**Q.** With `Cc1c(O[C@H]2CC[C@]3(CC2)COC(C)(C)C3)ncnc1N1CCc2cc(S(C)(=O)=O)ccc21` as the compound, how does the EC50 [1] read?
**A.** > 1000 nM

**Q.** And the Intrinsic activity [2]?
**A.** 38%

**Q.** And the solubility [3]?
**A.** 2.8 µM (≈ 1.32 µg/mL)

**Q.** What about the solubility [4] of the same compound?
**A.** 25.5 µM (≈ 12 µg/mL)

**Q.** For `CC(O[C@H]1CC[C@]2(CC1)COC(C)(C)C2)c1nc(-c2ccc(S(C)(=O)=O)c(F)c2)no1` (some centres undefined), which EC50 [1] is on record?
**A.** 89 nM

**Q.** And the Intrinsic activity [2]?
**A.** 109%

**Q.** With `CC1(C)C[C@]2(CC[C@H](Oc3ncnc4c3CCN4c3ccc(S(C)(=O)=O)cc3F)CC2)CO1` as the compound, how does the EC50 [1] read?
**A.** 5 nM

**Q.** And the Intrinsic activity [2]?
**A.** 90%

**Q.** And the solubility [3]?
**A.** 18.9 µM (≈ 8.99 µg/mL)

**Q.** What about the solubility [4] of the same compound?
**A.** 15.2 µM (≈ 7.23 µg/mL)

**Q.** For `Cc1c(O[C@H]2CC[C@]3(CC2)COC(C)(C)C3)ncnc1N(C)c1ccc(S(C)(=O)=O)cc1F`, which EC50 [1] is on record?
**A.** > 1000 nM

**Q.** And the Intrinsic activity [2]?
**A.** 17%

**Q.** And the solubility [3]?
**A.** 13 µM (≈ 6.21 µg/mL)

**Q.** What about the solubility [4] of the same compound?
**A.** 42.5 µM (≈ 20.3 µg/mL)

**Q.** For `CN(c1ncnc2c1CCN2c1ccc(S(C)(=O)=O)cc1F)[C@H]1CC[C@]2(CC1)COC(C)(C)C2`, which EC50 [1] is on record?
**A.** 39 nM

**Q.** And the Intrinsic activity [2]?
**A.** 118%

**Q.** What about the solubility [3] of the same compound?
**A.** > 475 µM

**Q.** What about the solubility [4] of the same compound?
**A.** 75.3 µM (≈ 36.8 µg/mL)

**Q.** And the remaining at 1 h, 5 µM [5]?
**A.** 99%

**Q.** What about the remaining at 1 h, 5 µM [6] of the same compound?
**A.** 94%

**Q.** Which results are given for `Cc1c(Nc2ccc(C(=O)N(C)C)cc2F)ncnc1O[C@H]1CC[C@]2(CC1)COC(C)(C)C2`?
**A.** EC50 [1]: 33 nM; Intrinsic activity [2]: 101%; solubility [3]: 128 µM (≈ 58.7 µg/mL); solubility [4]: 65.2 µM (≈ 29.8 µg/mL); remaining at 1 h, 5 µM [5]: 77%; remaining at 1 h, 5 µM [6]: 44%

**Q.** For `Cc1c(Oc2ccc(S(C)(=O)=O)cc2F)ncnc1O[C@H]1CC[C@]2(CC1)COC(C)(C)C2`, which EC50 [1] is on record?
**A.** 59 nM

**Q.** And the Intrinsic activity [2]?
**A.** 62%

**Q.** What about the solubility [3] of the same compound?
**A.** < 0.5 µM

**Q.** And the solubility [4]?
**A.** 33.4 µM (≈ 15.5 µg/mL)

**Q.** What does the source list for `Cc1c(Nc2ccc(S(C)(=O)=O)cc2F)ncnc1O[C@H]1CC[C@]2(CC1)COC(C)(C)C2`?
**A.** EC50 [1]: 13 nM; Intrinsic activity [2]: 91%; solubility [3]: 5.3 µM (≈ 2.46 µg/mL); solubility [4]: 15.8 µM (≈ 7.32 µg/mL)

**Q.** With `Cc1c(Nc2ccc(S(C)(=O)=O)cc2F)ncnc1N(C)[C@H]1CC[C@]2(CC1)COC(C)(C)C2` as the compound, how does the EC50 [1] read?
**A.** 45 nM

**Q.** What about the Intrinsic activity [2] of the same compound?
**A.** 128%

**Q.** What about the solubility [3] of the same compound?
**A.** > 475 µM

**Q.** And the solubility [4]?
**A.** 49.8 µM (≈ 23.7 µg/mL)

**Q.** What about the remaining at 1 h, 5 µM [5] of the same compound?
**A.** 91%

**Q.** And the remaining at 1 h, 5 µM [6]?
**A.** 93%

**Q.** Which EC50 [1] does the source give for `CC1(C)C[C@]2(CC[C@H](Oc3cc(N4CCc5cc(S(C)(=O)=O)ccc54)ncn3)CC2)CO1` here?
**A.** 15 nM

**Q.** And the Intrinsic activity [2]?
**A.** 87%

**Q.** And the solubility [3]?
**A.** 7 µM (≈ 3.2 µg/mL)

**Q.** And the solubility [4]?
**A.** 19.8 µM (≈ 9.06 µg/mL)

**Q.** With `CN(c1cc(N2CCc3cc(S(C)(=O)=O)ccc32)ncn1)[C@H]1CC[C@]2(CC1)COC(C)(C)C2` as the compound, how does the EC50 [1] read?
**A.** 16 nM

**Q.** And the Intrinsic activity [2]?
**A.** 108%

**Q.** And the solubility [3]?
**A.** 418 µM (≈ 197 µg/mL)

**Q.** And the solubility [4]?
**A.** 24.3 µM (≈ 11.4 µg/mL)

**Q.** And the remaining at 1 h, 5 µM [5]?
**A.** 89%

**Q.** And the remaining at 1 h, 5 µM [6]?
**A.** 80%
